Key:
[1] = target: T1, HIV-1 RT Q91N (Human immunodeficiency virus type 1 group M subtype B, UniProt P03366, Q690N); test: Steady-state kinetics of polymerization, Q91N mutant; assay type: biochemical
How it was run: (§1)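 Run at 25 °C with 40 nM mutant RT and 100 nM poly rA.dT18 or poly rC.dG18, each prepared by annealing equimolar template and primer at 20 μM. Buffer was 50 mM Tris-HCl pH 7.5, 2 mM MgCl2, 1 mM DTT and 100 μg/mL BSA. Complementary dTTP or dGTP was varied, with [3H]dTTP specific activity set using unlabeled dTTP. Reactions were started with MgCl2 and stopped with ice-cold 5% TCA at set times, then filtered and scintillation-counted. Km and Vmax came from Eadie-Hofstee plots of initial velocities; kcat = Vmax/[E].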

[2] = target: T2, wild type HIV-1 RT (Human immunodeficiency virus type 1 group M subtype B, UniProt P03366); test: Steady-state kinetics of polymerization, wild-type enzyme; assay type: biochemical; details: WT, 25°C
[3] = target: T3, HIV-1 RT M184V (Human immunodeficiency virus type 1 group M subtype B, UniProt P03366, M783V); test: Steady-state kinetics of polymerization, M184V mutant; assay type: biochemical; details: 25°C
[4] = target: T4, HIV-1 RT Q91N+M184V (Human immunodeficiency virus type 1 group M subtype B, UniProt P03366, M783V/Q690N); test: Steady-state kinetics of polymerization, Q91N+M184V mutant; assay type: biochemical; details: 25°C
How it was run: as §1

[5] = target: T5, HIV-1 RT Q91A (Human immunodeficiency virus type 1 group M subtype B, UniProt P03366, Q690A); test: Steady-state kinetics of polymerization, Q91A mutant; assay type: biochemical; details: Q91A, 25°C
[6] = target: T6, HIV-1 RT Q91A+M184V (Human immunodeficiency virus type 1 group M subtype B, UniProt P03366, M783V/Q690A); test: Steady-state kinetics of polymerization, Q91A+M184V mutant; assay type: biochemical; details: Q91A+M184V, 25°C
[7] = system: HIV-1 RT Q91A; test: Steady-state kinetics of polymerization, Q91A mutant; assay type: biochemical, human immunodeficiency virus type 1; details: Q91A vs wild type; poly-rA.dT18 template, dTTP
[8] = system: HIV-1 RT Q91A+M184V; test: Steady-state kinetics of polymerization, Q91A+M184V mutant; assay type: biochemical, human immunodeficiency virus type 1; details: Q91A/M184V vs wild type; poly-rA.dT18 template, dTTP
[9] = target: T2, wild type HIV-1 RT; test: Inhibition of reverse transcription by ddNTP inhibitors, wild-type enzyme; assay type: biochemical; details: WT; for Ki: 37 °C 3 min; for IC50: IC50=Ki(1+[S]/Km)
[10] = target: T3, HIV-1 RT M184V; test: Inhibition of reverse transcription by ddNTP inhibitors, M184V mutant; assay type: biochemical; details: for Ki: 37 °C 3 min; for IC50: IC50=Ki(1+[S]/Km)
[11] = target: T6, HIV-1 RT Q91A+M184V; test: Inhibition of reverse transcription by ddNTP inhibitors, Q91A+M184V mutant; assay type: biochemical; details: for Ki: 37 °C 3 min; for IC50: IC50=Ki(1+[S]/Km)
[12] = target: T5, HIV-1 RT Q91A; test: Inhibition of reverse transcription by ddNTP inhibitors, Q91A mutant; assay type: biochemical; details: for Ki: 37 °C 3 min; for IC50: IC50=Ki(1+[S]/Km)
[13] = target: T1, HIV-1 RT Q91N; test: Inhibition of reverse transcription by ddNTP inhibitors, Q91N mutant; assay type: biochemical; details: for Ki: 37 °C 3 min; for IC50: IC50=Ki(1+[S]/Km)
How it was run: (§2)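 Recombinant heterodimeric HIV-1 RT (p66 with N-terminally His-tagged p51), mutation present in both subunits, used at 10 nM. The enzyme was preincubated with 100 nM poly rA.dT18 or poly rC-dG18 for 2 min at 25 °C. Synthesis was started with Mg-complexed 10 μM [3H]dTTP or dGTP (1 μCi per assay) plus varied ddTTP or ddGTP, then run 3 min at 37 °C. Reactions were stopped with cold 5% TCA/5 mM PPi, collected on GF/B filters and counted by scintillation. Ki came from percent inhibition using the competitive-inhibitor equation; IC50 = Ki(1+[S]/Km). Three independent experiments.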

[14] = target: T4, HIV-1 RT Q91N+M184V; test: Inhibition of reverse transcription by ddNTP inhibitors, Q91N+M184V mutant; assay type: biochemical; details: for Ki: 37 °C 3 min; for IC50: IC50=Ki(1+[S]/Km)
How it was run: as §2

[15] = Poly rC.dG18 template-primer, dGTP substrate
[16] = Poly rA.dT18 template-primer, dTTP substrate
[17] = poly rC-dG18 100 nM, dGTP 10 μM
[18] = poly rA.dT18 100 nM, dTTP 10 μM

Nc1nc2c(ncn2[C@H]2C[C@H](O)[C@@H](COP(=O)(O)OP(=O)(O)OP(=O)(O)O)O2)c(=O)[nH]1 [dGTP]
decrease in catalytic efficiency ([1]; Q91N vs wild type, poly rC template, range given jointly for Q91N and Q91N/M184V): 5–10 fold
KmdGTP ([1]; Q91N, Poly rC.dG18 template-primer, 25°C): 8.0 ± 2.1 µM
Kcat ([1]; Q91N, Poly rC.dG18 template-primer, dGTP substrate, 25°C): 0.02 ± 0.002 s⁻¹
KmdGTP ([2]; Poly rC.dG18 template-primer): 6.0 ± 1.4 µM
Kcat [2, 15]: 0.15 ± 0.019 s⁻¹
KmdGTP ([3]; Poly rC.dG18 template-primer): 8.0 ± 2.2 µM
Kcat [3, 15]: 0.08 ± 0.011 s⁻¹
KmdGTP ([4]; Poly rC.dG18 template-primer): 8.0 ± 1.8 µM
Kcat [4, 15]: 0.04 ± 0.012 s⁻¹
KmdGTP ([5]; Poly rC.dG18 template-primer): 25.0 ± 4.0 µM
Kcat [5, 15]: 0.02 ± 0.006 s⁻¹
KmdGTP ([6]; Poly rC.dG18 template-primer): 57.0 ± 5.0 µM
Kcat [6, 15]: 0.06 ± 0.010 s⁻¹

Cc1cn([C@H]2C[C@H](O)[C@@H](COP(=O)(O)OP(=O)(O)OP(=O)(O)O)O2)c(=O)[nH]c1=O [dTTP]
KmdTTP ([1]; Q91N, Poly rA.dT18 template-primer, 25°C): 7.0 ± 1.5 µM
Kcat ([1]; Q91N, Poly rA.dT18 template-primer, dTTP substrate, 25°C): 0.25 ± 0.08 s⁻¹
KmdTTP ([2]; Poly rA.dT18 template-primer): 3.0 ± 1.1 µM
Kcat [2, 16]: 0.39 ± 0.6 s⁻¹
KmdTTP ([3]; Poly rA.dT18 template-primer): 3.5 ± 1.2 µM
Kcat [3, 16]: 0.53 ± 0.12 s⁻¹
KmdTTP ([4]; Poly rA.dT18 template-primer): 5.0 ± 1.0 µM
Kcat [4, 16]: 0.27 ± 0.11 s⁻¹
KmdTTP ([5]; Poly rA.dT18 template-primer): 30.0 ± 3.5 µM
Kcat [5, 16]: 0.10 ± 0.03 s⁻¹
decrease in the catalytic efficiency [7]: 21 fold
KmdTTP ([6]; Poly rA.dT18 template-primer): 37.0 ± 4.0 µM
Kcat [6, 16]: 0.23 ± 0.07 s⁻¹
decrease in the catalytic efficiency [8]: 43 fold

Nc1nc2c(ncn2[C@H]2CC[C@@H](COP(=O)(O)OP(=O)(O)OP(=O)(O)O)O2)c(=O)[nH]1 [ddGTP]
Ki [9, 17]: 0.112 µM
IC50 [9, 17]: 0.308 µM
Ki [10, 17]: 0.403 µM
IC50 [10, 17]: 0.9 µM
Ki [11, 17]: 0.418 µM
IC50 [11, 17]: 0.491 µM
Ki [12, 17]: 0.885 µM
IC50 [12, 17]: 1.24 µM
Ki [13, 17]: 0.476 µM
IC50 [13, 17]: 1.09 µM
Ki [14, 17]: 0.13 µM
IC50 [14, 17]: 0.285 µM

Cc1cn([C@H]2CC[C@@H](COP(=O)(O)OP(=O)(O)OP(=O)(O)O)O2)c(=O)[nH]c1=O [ddTTP]
Ki [9, 18]: 0.004 µM
IC50 [9, 18]: 0.017 µM
Ki [10, 18]: 0.018 µM
IC50 [10, 18]: 0.069 µM
Ki [11, 18]: 0.045 µM
IC50 [11, 18]: 0.057 µM
Ki [12, 18]: 0.076 µM
IC50 [12, 18]: 0.101 µM
Ki [13, 18]: 0.062 µM
IC50 [13, 18]: 0.15 µM
Ki [14, 18]: 0.012 µM
IC50 [14, 18]: 0.036 µM

From publication PMC3204787 (Biochemistry, 2011)
